Results on 38 compounds are retold here after ChEMBL document CHEMBL1138297, “Design, synthesis, and multivariate quantitative structure-activity relationship of salicylanilides--potent inhibitors of type III secretion in Yersinia” (J Med Chem, 2007).

Test [1] concerns Yersinia pseudotuberculosis. Nature of the test: Effect on T3S in Yersinia pseudotuberculosis 3 pIB29 assessed as inhibition of light emission at 10 uM by luciferase reporter gene assay. The gist of the method:
(§1)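 YPIII pIB29 (yopE-luxAB) reporter strain grown overnight at ambient temperature in BHI with 5 mM EGTA and 20 mM MgCl2 to deplete calcium. Culture adjusted to OD600 0.15-0.25 and added to compounds in DMSO (final ≤1%). Incubated 1 h at ambient temperature with shaking, then 2 h at 37 °C. Decanal substrate added and luminescence read at once. Triplicates; repeated on ≥2 occasions.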
In general terms: Reporter assays use an easily measured gene product as a stand-in for the process of interest.

For test [2], the system named is Yersinia pseudotuberculosis. Briefly: Effect on T3S in Yersinia pseudotuberculosis 3 pIB29 assessed as inhibition of light emission at 50 uM by luciferase reporter gene assay. The procedure, abridged:
as §1

The test system of test [3] is Yersinia pseudotuberculosis. Nature of the test: Effect on T3S in Yersinia pseudotuberculosis 3 pIB29 assessed as inhibition of light emission at 20 uM by luciferase reporter gene assay. The procedure, abridged:
as §1

Test [4] has as its system Yersinia pseudotuberculosis. Briefly: Effect on T3S in Yersinia pseudotuberculosis 3 pIB29 assessed as inhibition of light emission at 100 uM by luciferase reporter gene assay. The gist of the method:
as §1

The subject of test [5] is Yersinia pseudotuberculosis. Nature of the test: Effect on T3S in Yersinia pseudotuberculosis 3 pIB29 assessed as inhibition of light emission at 1 uM by luciferase reporter gene assay. The procedure, abridged:
as §1

Test [6] has as its system Yersinia pseudotuberculosis. Nature of the test: Effect on T3S in Yersinia pseudotuberculosis 3 pIB29 assessed as inhibition of light emission at 2 uM by luciferase reporter gene assay. The procedure, abridged:
as §1

For test [7], the system named is Yersinia pseudotuberculosis. Briefly: Effect on T3S in Yersinia pseudotuberculosis 3 pIB29 assessed as inhibition of light emission at 0.5 uM by luciferase reporter gene assay. The procedure, abridged: as §1
For test [8], the system named is Yersinia pseudotuberculosis. Nature of the test: Effect on T3S in Yersinia pseudotuberculosis 3 pIB29 assessed as inhibition of light emission at 5 uM by luciferase reporter gene assay. The gist of the method:
as §1

Activity calls are given as the source filed them. No cut-off for these calls is given here.

As a reminder, the inhibition is the relative decrease from the control value, in per cent. On to `CC(=O)Oc1ccc(F)cc1C(=O)Nc1ccc(C(C)(C)C)cc1`, for which the inhibition in test [1] came out at 37%; in test [2] it was 22%; in test [3], 37%; in test [4] it was 22%.
Regarding `CC(=O)Oc1c(C(=O)Nc2ccc(SC(F)(F)F)cc2)cc2cc(Br)ccc2c1Br`, the inhibition in test [1] is 9%; in test [2] it was 4%; in test [3] it was 10%; in test [4] it was -3%.
Consider `O=C(Nc1ccc(SC(F)(F)F)cc1)c1cccc(Cl)c1O`, for which the inhibition in test [1] is 61%; in test [5], 3%; in test [2], 99%; in test [3], 81%; in test [6] it was 13%; in test [4], 100%. Also, the inhibition in test [7] was -2%; in test [8], 38%.
For `CC(=O)Oc1ccccc1C(=O)Nc1ccc(Cl)cc1`, the inhibition in test [1] was determined as 23%; in test [2], 92%; in test [3], 44%; in test [4], 99%.
With `O=C(Nc1ccc(SC(F)(F)F)cc1)c1cc2cc(Br)ccc2c(Br)c1O`, the inhibition is 41% in test [1], 63% in test [2], 55% in test [3] and 63% in test [4].
As to `CC(=O)Oc1cc(C)ccc1C(=O)Nc1ccccc1F`, the inhibition in test [1] turned out to be 0%; in test [2] it was 53%; in test [3] it was 8%; in test [4], 95%.
In the same order, the values of `CCCCCCCc1ccc(NC(=O)c2cc(I)cc(I)c2OC(C)=O)cc1` are 19%, 17%, 19% and 5%.
Take `COc1cc(Cl)c(C)cc1NC(=O)c1cccc(C(C)C)c1OC(C)=O`: the inhibition was 10% in test [1], 4% in test [2], 8% in test [3] and -1% in test [4].
As to `O=C(Nc1ccc(SC(F)(F)F)cc1)c1c(O)c(Cl)cc(Cl)c1Cl`, the inhibition in test [1] was determined as 58%; in test [5], 4%; in test [2], 100%; in test [3], 68%; in test [6], 18%; in test [4] it was 100%. Besides, the figures for the inhibition in test [7] and in test [8] were 11% and 54%, respectively.
With `COc1cc(Cl)c(C)cc1NC(=O)c1cc(I)cc(I)c1O`, the inhibition in test [1] is 35%; in test [2], 57%; in test [3], 55%; in test [4], 67%.
In the case of `CC(=O)Oc1c(Cl)cc(Cl)c(Cl)c1C(=O)Nc1ccc(F)cc1`, the inhibition amounted to 19% in test [1], 32% in test [2], 23% in test [3] and 54% in test [4].
Take `CC(=O)Oc1c(Cl)cc(Cl)c(Cl)c1C(=O)Nc1ccc(C(C)(C)C)cc1`: the inhibition in test [1] was 4%; in test [2] it was 19%; in test [3], 7%; in test [4], 12%.
For the compound `O=C(Nc1ccc(F)cc1)c1cc(I)cc(I)c1O`, the inhibition was 62% in test [1]; 3% in test [5]; 99% in test [2]; 78% in test [3]; 6% in test [6]; 100% in test [4]. In addition, the inhibition in test [7] was found to be 5%; in test [8], 26%.
Regarding `O=C(Nc1ccccc1)c1cc(I)cc(I)c1O`, the inhibition stood at 32% in test [1], 87% in test [2], 51% in test [3] and 99% in test [4].
Turning to `COc1cc(Cl)c(C)cc1NC(=O)c1cc(C)ccc1O`, the outcome in test [1] and in test [3] was inactive. Also, the values for the inhibition in test [2] and in test [4] were 16% and -1%, respectively.
For the compound `Cc1ccc(C(=O)Nc2ccccc2F)c(O)c1`, the inhibition came out at 23% in test [1], 35% in test [2], 21% in test [3] and 34% in test [4].
`CC(=O)Oc1c(I)cc(I)cc1C(=O)Nc1ccc(SC(F)(F)F)cc1`: the inhibition in test [1] stood at 72%; in test [5] it was 11%; in test [2], 71%; in test [3] it was 71%; in test [6] it was 19%; in test [4], 75%. Further, the inhibition in test [7] amounted to 11%; in test [8] it was 60%.
In the case of `CC(=O)Oc1c(I)cc(I)cc1C(=O)Nc1ccc(C(C)(C)C)cc1`, the inhibition is 17% in test [1], 17% in test [2], 20% in test [3] and 2% in test [4].
Take `O=C(Nc1ccc(SC(F)(F)F)cc1)c1cc(I)ccc1O`: the inhibition amounted to 57% in test [1]; 53% in test [5]; 49% in test [2]; 57% in test [3]; 53% in test [6]; 51% in test [4]. The inhibition in test [7] was found to be 17%; in test [8], 55%.
On to `CC(C)(C)c1ccc(NC(=O)c2cc(F)ccc2O)cc1`, for which the inhibition in test [1] came out at 13%; in test [2], 13%; in test [3], 12%; in test [4], 8%.
With `O=C(Nc1ccccc1)c1c(O)c(Cl)cc(Cl)c1Cl`, the inhibition in test [1] came out at 22%; in test [2], 23%; in test [3], 21%; in test [4], 31%.
In the case of `O=C(Nc1ccccc1F)c1cc(Br)cc(Br)c1O`, the inhibition in test [1] stood at 14%; in test [2], 64%; in test [3], 29%; in test [4], 78%.
Regarding `O=C(Nc1ccc(F)cc1)c1c(O)c(Cl)cc(Cl)c1Cl`, the inhibition in test [1] amounted to 19%; in test [2], 32%; in test [3] it was 19%; in test [4], 45%.
Regarding `O=C(Nc1ccc(Cl)cc1)c1cc(F)cc(F)c1`, the outcome in test [1], in test [2], in test [3] and in test [4] was inactive.
Take `CC(=O)Oc1c(Cl)cc(Cl)c(Cl)c1C(=O)Nc1ccccc1`: the result in test [1] and in test [3] was inactive. Besides, the inhibition in test [2] is 12%; in test [4], 10%.
Consider `Cc1cc(C)cc(NC(=O)c2c(O)c(Cl)cc(Cl)c2Cl)c1`, for which the inhibition turned out to be 21% in test [1], 46% in test [2], 24% in test [3] and 52% in test [4].
For `CC(C)(C)c1cc(NC(=O)c2cc(Br)ccc2O)cc(C(C)(C)C)c1` the same measures were 12%, -4%, 9% and 0%.
In the same order, the values of `CC(C)(C)c1ccc(NC(=O)c2cc(I)cc(I)c2O)cc1` are 33%, 41%, 40% and 42%.
As to `CC(=O)Oc1c(Br)cc(Br)cc1C(=O)Nc1ccccc1F`, the inhibition in test [1] was found to be 6%; in test [2] it was 61%; in test [3], 15%; in test [4], 83%.
In the same order, the values of `O=C(Nc1ccc(Cl)cc1)c1ccccc1O` are 14%, 99%, 64% and 100%.
For `COc1cc(Cl)c(C)cc1NC(=O)c1cc(I)cc(I)c1OC(C)=O` the same measures were 11%, 35%, 19% and 50%.
For `CC(=O)Oc1c(I)cc(I)cc1C(=O)Nc1ccccc1`, the inhibition in test [1] was determined as 30%; in test [2], 75%; in test [3] it was 48%; in test [4], 94%.
Turning to `CC(C)(C)c1ccc(NC(=O)c2c(O)c(Cl)cc(Cl)c2Cl)cc1`, the inhibition in test [1] is 27%; in test [2], 23%; in test [3], 28%; in test [4], 34%.
In the case of `COc1cc(Cl)c(C)cc1NC(=O)c1cccc(C(C)C)c1O`, the inhibition in test [1] worked out at 23%; in test [2] it was 19%; in test [3] it was 25%; in test [4] it was 5%.
Take `COc1cc(Cl)c(C)cc1NC(=O)c1cc(C)ccc1OC(C)=O`: the result in test [1] and in test [3] was inactive. For the same compound, in test [2], the inhibition is -2%.
With `CC(=O)Oc1ccc(Br)cc1C(=O)Nc1cc(C(C)(C)C)cc(C(C)(C)C)c1`, the result in test [1] and in test [3] was inactive. The inhibition in test [2] was found to be 15%; in test [4], 0%.
Consider `CC(=O)Oc1c(Cl)cc(Cl)c(Cl)c1C(=O)Nc1cc(C)cc(C)c1`, for which the inhibition in test [1] came to 6%; in test [2] it was 5%; in test [3], 6%; in test [4] it was 20%.
With `CCCCCCCc1ccc(NC(=O)c2cc(I)cc(I)c2O)cc1`, the inhibition in test [1] amounted to 30%; in test [2] it was 22%; in test [3] it was 27%; in test [4], 3%.
